Sampled rows, rich in hits. Any-hit rate of the full collection: about 3.6%.
Yeast growth inh – chemicals that inhibit yeast BB579 growth in restrictive medium (lifespan-shortening candidates) | S. cerevisiae BB579 growth, OD615, 48 h | inhibition, % at 10 µM | hit rate 0.51% among 140,000 | AID 804;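 active = inhibition above a set limit, 3 SD over the mean compound inhibition, cut at about 44% in these data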
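Test system: Saccharomyces cerevisiae DeaD strain BB579, replicative lifespan model yeast | Buffer or medium: Restrictive CSMM-D medium | Doses: One dose, 10 µM compound with 0.25% DMSO | Incubation: 48 h exposure, 30 °C | Detection: Culture absorbance at 615 nm | Control set: Amphotericin B at 10 µg/mL as positive control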
RAM network inh – inhibitors of the yeast RAM network. S. cerevisiae dse1pr::URA3 reporter, 5-FOA growth OD615, 2 d; analog-sensitive cbk1-as2 kinase mutant strain. inhibition, % at 50 µM. hit rate 1.8% among 190,000. AID 868;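 active = inhibition above a set limit, 3 SD over mean compound inhibition, cut at about 8.4% in these data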;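 also: inhibition rescues growth on 5-FOA so higher OD means more RAM inhibition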
Measles CPE – protection of cells from measles virus. Measles virus-infected cells, CPE protection, absorbance. protection (pct of control), % at 4 µM. hit rate 1.5% among 140,000. AID 841; in the data active = protection mostly above about 24%, no sharp cut-off; inactive = mostly below about 26%
Phagocyt inh – inhibitors of macrophage phagocytosis | J774A.1 macrophage IgG-bead phagocytosis, imaging | inhibition, % at 5 µM | hit rate 0.07% among 110,000 | AID 1029;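 active = inhibition above the mean of the plate negative controls plus 5 SD, cut at about 13% in these data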;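 also: phagocytic index as fraction of beads internalized from green versus red external bead signal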
Yeast life ext – yeast lifespan extension; hit rate 0.68% among 130,000; S. cerevisiae growth with nicotinamide, OD615; deaD strain in restrictive glucose medium; inhibition of the nicotinamide effect, % at 10 µM;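 active = inhibition above a set limit, placed 3 SD over the median of all compounds, cut at about 26% in these data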
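Assay system: engineered S. cerevisiae DeaD replicative-lifespan strain, galactose-grown log-phase cells; medium: restrictive CSMM-D dextrose medium; also added: nicotinamide, 1.5 mM, co-present with compound; schedule: 48 h compound exposure at 30 °C, humidified; detection: absorbance at 615 nm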
A number is an active result; n = inactive; x = not tested or not shown; ! = not confirmed by another sample.

SMILES	Yeast growth inh	RAM network inh	Measles CPE	Phagocyt inh	Yeast life ext
O=C(N/N=C/c1cccs1)c1ccccn1	n	n	42.2	n	n
C[N+]1(CCCCCCC(=O)/C=N/O)CCCCCC1	n	n	32.4	n	n
O=C(CCOc1ccccc1)Nc1ccc([N+](=O)[O-])cc1	x	n	x	x	x
CC(C)C(=O)Nc1cc(S(=O)(=O)Nc2ccc(Cl)cc2)ccc1Cl	n	n	45	n	n
CCOC(=O)c1sc2ncn(C(C)C(=O)OCC)c(=O)c2c1C (stereo not given)	n	n	n	n	n
C/C(=N\Nc1ccc([N+](=O)[O-])cc1[N+](=O)[O-])C(C)C(C)C (stereo not given)	x	9.6	x	x	x
Cc1ccc(C(=O)ON=C2CCN(c3ccc([N+](=O)[O-])cc3)CC2)cc1	n	n	n	n	n
O=C1C2C3C=CC([C@@H]2C(=O)N1Cc1cccnc1)C31CC1 (stereo not given in full)	n	n	45	x	n
FC(F)(F)c1ccc(Oc2ccc3ccccc3c2Br)nc1	n	n	n	n	n
COC(=O)c1ccc(N2CCCCC2)c(NS(=O)(=O)c2ccc(C)cc2)c1	n	11	n	n	n
COc1ccc(C(CC(=O)NCc2ccccc2)Sc2n[nH]c(-c3ccc(Cl)cc3)n2)cc1 (stereo not given)	n	8.7	n	n	n
Cc1cc(Oc2ccc(C#N)cc2)nc(NCc2ccccc2)n1	n	n	n	n	n
CCOC(=O)CSc1nc(C)c(C(C)=O)cc1C(N)=O	x	n	x	x	x
Cc1ccc(-n2nnc(-c3nccn3C)n2)cc1	x	n	x	x	x
COc1ccc(/C=C2\SC(=S)N(NC(=O)c3ccncc3)C2=O)cc1OC	x	n	x	x	x
Cc1cc(C)nc(NS(=O)(=O)c2ccc(NC(=S)NC(=O)CC(C)C)cc2)n1	n	n	n	x	x
O=C(COc1ccccc1)NC1=NCCS1	n	n	78	n	n
CC(C)Cn1cc(C(=O)N2CCOCC2)c2c3ccccc3n(C)c2c1=O	n	n	39.8	n	n
CC(=O)Nc1ccc(C(=O)OCC(=O)Nc2ccccc2Sc2ccccc2)cc1	n	n	n	n	n
CC(C)Oc1cccc(C(=O)NC(=S)NCc2cccnc2)c1	n	n	n	n	n
O=C(Cc1ccccc1)NCC(=O)OCC(=O)c1ccc(OC(=O)c2ccccc2)cc1	n	n	n	x	n
CCC1(c2ccc(Cl)cc2)NC(=S)N(c2ccc(C)cc2)N1 (stereo not given)	n	n	n	x	n
COc1ccc(N/C=C(\C(C)=O)c2ccc(OC)c(OC)c2)cc1OC	x	n	x	x	x
C=CCn1c(=O)c(C(=O)NCCc2ccccc2)c(O)c2ccccc21	n	10	n	n	29
CCOC(=O)CSc1ccc(S(=O)(=O)N2CCC(C)CC2)cc1[N+](=O)[O-]	n	11	n	n	n
SMILES	Yeast growth inh	RAM network inh	Measles CPE	Phagocyt inh	Yeast life ext
O=C(O)CSc1ncnc2c1oc1ccccc12	n	n	27	n	n
COc1cccc(C(=O)O/N=C(\N)Cc2ccc(Cl)cc2)c1	100.0	n	n	n	n
O=[N+]([O-])c1ccc(N2CCC(=NOCc3ccc(Cl)cc3)CC2)cc1	n	11	n	x	n
NC(=O)c1cccc(N=Cc2cc(Cl)cc(Cl)c2O)c1	x	n	x	x	x
CCn1c(COc2cccc(C)c2C)nnc1SCC(=O)Nc1cc(C)on1	x	n	x	x	x
Cc1noc(C)c1COC(=O)Cc1ccc(Cl)c(Cl)c1	n	n	39.7	n	n
Cc1cccc2sc(NC(=O)C3=NN(c4ccccc4)C(=O)CC3)nc12	n	11	n	n	n
CCCCn1c(=NC(=O)c2ccco2)c(C(=O)OCC)cc2c(=O)n3ccccc3nc21	n	n	n	n	n
CCCCCCCCCCC(=O)NNC(=O)c1c(O)c2ccccc2n(CC)c1=O	x	8.8	x	x	x
COc1ccccc1N1CC(C(=O)Nc2nnc(SCc3ccccn3)s2)CC1=O (stereo not given)	n	n	n	n	30
Cc1ccc(S(=O)(=O)N(CC(=O)N2CCOCC2)C2CCCCC2)cc1	n	n	17	x	n
COc1cc(NC2c3ccccc3C(=O)N2c2ccc(C)cn2)cc(OC)c1OC (stereo not given)	n	n	n	n	27
CC(=O)c1ccc(NS(=O)(=O)c2cccc(C)c2)cc1	n	n	41	n	n
C/C(Cn1nnc([N+](=O)[O-])n1)=N\NC(=O)c1ccccc1Cl	n	n	50	x	n
CC(C)Cn1cnc2c(c(-c3ccccc3)c(-c3ccccc3)n2Cc2ccco2)c1=N	n	n	n	n	28
COc1ccc(-c2cc(C(F)(F)F)n3ncc(C(=O)N(C)Cc4ccccc4)c3n2)cc1	x	n	x	x	x
CCn1c(SCc2cccc(C(F)(F)F)c2)nnc1-c1ccco1	n	9.6	n	x	n
O=C(O)c1cc(-c2ccco2)nc2ccc(Br)cc12	n	n	n	n	35.7!
Cc1cc(C(F)(F)F)c(C#N)c(Sc2ccccc2)n1	n	10.0	n	n	n
COC(=O)c1ccc(NC(=O)CCN2C(=O)CSC2=O)cc1	x	n	x	x	x
CC(=O)C1=C(O)CC(c2ccccc2)CC1=NCCc1c(C)[nH]c2ccc(C)cc12 (stereo not given)	n	n	n	x	n
Cc1ccc(S(=O)(=O)/C(C#N)=C/c2c[nH]c3ccccc23)cc1	n	n	n	n	n
CCOC(=O)c1c(C)[nH]c(C(=O)COC(=O)CCC2CCCC2)c1C	n	n	n	n	n
Cc1cc(Br)ccc1NC(=O)CN1C(=O)C2C3CC(c4ccccc4)C(C3)C2C1=O (stereo not given)	n	n	n	x	n
Cc1ccc(-c2cc(C(=O)N3N=C(C(F)F)CC3(O)C(F)F)c3ccccc3n2)cc1C (stereo not given)	67.5	n	x	n	n
SMILES	Yeast growth inh	RAM network inh	Measles CPE	Phagocyt inh	Yeast life ext
CC(C)(C)c1ccc(OCC(=O)NNC(=O)c2cccnc2)cc1	x	n	x	x	x
Cc1ccc(C(=O)/C=C/c2cn(CN3CCN(C)CC3)c3ccccc23)cc1	73	n	n	n	n
Cc1noc(C)c1COC(=O)[C@H](C)NS(=O)(=O)c1ccc(Cl)c(Cl)c1	n	n	n	n	n
COCN(C#N)c1nc(N(C)C)nc(N(C)C)n1	x	n	x	x	x
CC(c1ccco1)N(C(=O)c1ccccc1NS(=O)(=O)c1ccc(Cl)c([N+](=O)[O-])c1)c1ccccn1 (stereo not given)	n	n	n	n	40
CCOc1ccc2nc(-c3ccc(OC)c(OC)c3)cc(C(=O)O)c2c1	n	n	n	n	51
CC(=O)NC(c1ccc(C)cc1)c1cc([N+](=O)[O-])c2cccnc2c1O (stereo not given)	x	n	x	x	x
CNC(=S)N/N=C/c1cn(CCOc2ccc(OC)cc2)c2ccccc12	n	n	n	n	n
CCOC(=O)c1[nH]c2ccccc2c1NC(=O)C1CCCCC1	n	n	n	x	n
N#Cc1c(N)nc(SCC(=O)C23CC4CC(CC(C4)C2)C3)c(C#N)c1-c1ccc(Cl)cc1	n	n	n	n	n
CCC(CC)C(=O)Nc1cc(C(=O)NCCc2ccccc2)ccc1Cl	n	n	n	x	n
COc1ccc(C(=O)NCc2nnc(SCC(=O)Nc3ccc4c(c3)OCO4)o2)cc1	x	n	x	x	x
CC(C1CC1)N(Cc1ccccc1)C(=S)Nc1ccccc1Cl (stereo not given)	x	8.6	x	x	x
CCCNS(=O)(=O)c1ccc(OCC(=O)OC)cc1	n	n	39	n	n
Cc1ccc(S(=O)(=O)NN2C(=O)/C(=C/c3cccn3C)SC2=S)cc1	n	n	n	n	29.5
CC1(C2CC2)NC(=O)N(CC(=O)Nc2ccccc2-c2ccccc2)C1=O (stereo not given)	x	n	x	x	x

Screening results: PubChem BioAssay, several laboratories
